Experimental data from article PMC11324745 (Nature Communications, 2024).

Tests used:
[1] = system: Brca1^Δ11;Δ11 MEFs; conditions: cited from earlier work
[2] = system: DLD1 BRCA2-KO (BRCA2 -/-, null) cells; experiment: Colony survival assay, DLD1 BRCA2-KO; assay type: cell-based; conditions: DLD1 isogenic pair, vs BRCA2-WT
Outline: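 Isogenic pairs (DLD1 in RPMI; HCT 116 in DMEM; each with 10% FBS, glutamine, non-essential amino acids) seeded in 24-well plates: 800 cells/well for BRCA-null and 200 cells/well for wild-type. Test compound exposure with medium changed every 2–3 days for 10–12 days. Fixed in water:ethanol:acetic acid 5:4:1, stained with 0.5% crystal violet for 2 h, colonies counted manually. Mean ± S.E.M.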

[3] = system: Brca1^cc/cc MEFs; experiment: Colony survival assay, Brca1 cc/cc MEFs; assay type: cell-based, mouse; conditions: vs Brca1-WT MEFs
[4] = target: Polθ-hel (Homo sapiens, UniProt O75417); conditions: cited from earlier work
Polθ-hel, sequence (O75417 1-894): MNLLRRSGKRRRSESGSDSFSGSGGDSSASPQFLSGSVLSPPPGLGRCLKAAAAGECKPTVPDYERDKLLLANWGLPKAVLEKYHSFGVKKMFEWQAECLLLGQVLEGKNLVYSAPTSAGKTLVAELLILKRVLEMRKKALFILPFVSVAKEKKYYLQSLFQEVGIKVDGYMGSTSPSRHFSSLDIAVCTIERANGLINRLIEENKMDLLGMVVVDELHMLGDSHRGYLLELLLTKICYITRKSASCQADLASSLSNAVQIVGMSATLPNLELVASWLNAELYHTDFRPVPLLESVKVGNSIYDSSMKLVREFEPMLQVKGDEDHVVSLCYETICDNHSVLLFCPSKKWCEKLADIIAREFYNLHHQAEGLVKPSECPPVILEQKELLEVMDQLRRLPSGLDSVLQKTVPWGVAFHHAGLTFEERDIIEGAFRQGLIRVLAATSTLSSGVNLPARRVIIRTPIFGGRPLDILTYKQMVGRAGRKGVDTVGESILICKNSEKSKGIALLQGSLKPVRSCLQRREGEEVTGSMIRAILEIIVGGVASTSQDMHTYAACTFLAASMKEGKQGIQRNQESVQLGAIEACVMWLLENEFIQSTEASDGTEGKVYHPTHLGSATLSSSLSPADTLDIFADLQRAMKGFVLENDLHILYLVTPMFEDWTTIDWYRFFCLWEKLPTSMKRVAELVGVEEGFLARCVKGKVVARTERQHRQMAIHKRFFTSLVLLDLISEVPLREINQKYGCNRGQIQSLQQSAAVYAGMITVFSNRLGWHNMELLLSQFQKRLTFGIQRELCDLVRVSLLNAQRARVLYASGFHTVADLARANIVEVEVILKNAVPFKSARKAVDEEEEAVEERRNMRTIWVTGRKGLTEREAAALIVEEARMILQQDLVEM

[5] = system: BRCA1-deficient cells; conditions: read-out: IC50 in BRCA1-deficient cells; cited from earlier work

SMILES | activity against Brca1 Δ11 MEFs [1] | colony survival, killing of BRCA2-KO cells [2] | colony survival, killing of Brca1 cc/cc MEFs [3] | inhibition of Polθ-hel ssDNA binding [4] | IC50 [5]
Cc1cccc(N(C)C(=O)[C@@H]2[C@H](O)CCN2c2nc(C)cc(C(F)(F)F)c2C#N)c1 [ART558] | relatively modest activity |  |  |  | 
CO[C@@H]1[C@@H](OC(N)=O)[C@@H](O)[C@H](Oc2ccc3c(O)c(NC(=O)c4ccc(O)c(CC=C(C)C)c4)c(=O)oc3c2C)OC1(C)C [Novobiocin] |  | selective killing of BRCA2-KO cells at significantly higher concentrations | no preferential killing of these cells up to 10 μM | inhibits Polθ-hel ssDNA binding | 50 to 100 µM
